Measured values as given in ChEMBL document CHEMBL1143997, “Further structural optimization of cis-(6-benzhydryl-piperidin-3-yl)-benzylamine and 1,4-diazabicyclo[3.3.1]nonane derivatives by introducing an exocyclic hydroxyl group: interaction with dopamine, serotonin, and norepinephrine transporters” (Bioorg Med Chem, 2008).

What was measured:
[1] = species: Rattus norvegicus; assay: Ratio of Ki for NET to Ki for DAT in rat brain; type: tissue-based
[2] = target: T1, Sodium-dependent dopamine transporter (Rattus norvegicus, UniProt P23977); assay: Displacement of [3H]WIN-from DAT in rat striatum
In short: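 Compounds dissolved in DMSO, diluted in 10% DMSO, final 0.5% DMSO. At least five concentrations in triplicate spaced around IC50. IC50 from nonlinear curve fitting, converted to Ki by Cheng-Prusoff. Mean ± SEM of 3–8 independent experiments.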

[3] = target: Sodium-dependent serotonin transporter (Rattus norvegicus, UniProt P31652); assay: Inhibition of [3H]5HT uptake in SERT in rat cerebral cortex; type: tissue-based
In short: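 Rat cerebral cortex; [3H]5-HT accumulation measured. Nonspecific uptake defined with 10 uM citalopram. Compounds dissolved in DMSO, final 0.5% DMSO. At least five triplicate concentrations spaced around IC50. Nonlinear fit, with Ki by Cheng-Prusoff. Mean ± SEM of 3–8 independent experiments in triplicate.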

[4] = target: T1, Sodium-dependent dopamine transporter; assay: Inhibition of [3H]dopamine uptake in DAT in rat striatum; type: tissue-based
In short: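 Rat striatal tissue; [3H]DA accumulation measured. Nonspecific uptake defined with 100 uM cocaine. Compounds dissolved in DMSO, final 0.5% DMSO. At least five triplicate concentrations spaced around IC50. Nonlinear curve fit, with Ki from Cheng-Prusoff. Mean ± SEM of 3–8 independent experiments done in triplicate.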

[5] = species: Rattus norvegicus; assay: Ratio of Ki for SERT to Ki for DAT in rat brain; type: tissue-based
[6] = target: Sodium-dependent dopamine transporter (Rattus norvegicus) (UniProt P23977); assay: Ratio of [3H]DA uptake to [3H]WIN-binding to DAT in rat brain; type: tissue-based
[7] = target: Norepinephrine transporter (Rattus norvegicus, UniProt Q9WTR4); assay: Inhibition of [3H]NE uptake in NET in rat cerebral cortex; type: tissue-based
Norepinephrine transporter, sequence (Q9WTR4 whole entry): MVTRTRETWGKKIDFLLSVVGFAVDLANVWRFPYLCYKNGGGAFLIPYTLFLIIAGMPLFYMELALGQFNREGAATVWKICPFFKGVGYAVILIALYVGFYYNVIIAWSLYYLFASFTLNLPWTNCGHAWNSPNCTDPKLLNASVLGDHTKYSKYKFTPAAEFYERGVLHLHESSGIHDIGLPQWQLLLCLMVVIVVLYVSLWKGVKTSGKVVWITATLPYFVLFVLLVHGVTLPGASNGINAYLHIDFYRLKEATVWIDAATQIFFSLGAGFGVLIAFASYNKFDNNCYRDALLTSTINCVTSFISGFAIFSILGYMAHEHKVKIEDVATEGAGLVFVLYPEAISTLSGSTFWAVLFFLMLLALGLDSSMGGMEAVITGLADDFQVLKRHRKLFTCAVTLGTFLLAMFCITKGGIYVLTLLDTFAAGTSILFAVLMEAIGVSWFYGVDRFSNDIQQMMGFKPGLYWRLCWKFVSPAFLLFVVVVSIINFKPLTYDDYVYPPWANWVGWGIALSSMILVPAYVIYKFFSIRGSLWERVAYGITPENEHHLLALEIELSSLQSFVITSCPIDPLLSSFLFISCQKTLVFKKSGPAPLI

T1 sequence (P23977 whole entry): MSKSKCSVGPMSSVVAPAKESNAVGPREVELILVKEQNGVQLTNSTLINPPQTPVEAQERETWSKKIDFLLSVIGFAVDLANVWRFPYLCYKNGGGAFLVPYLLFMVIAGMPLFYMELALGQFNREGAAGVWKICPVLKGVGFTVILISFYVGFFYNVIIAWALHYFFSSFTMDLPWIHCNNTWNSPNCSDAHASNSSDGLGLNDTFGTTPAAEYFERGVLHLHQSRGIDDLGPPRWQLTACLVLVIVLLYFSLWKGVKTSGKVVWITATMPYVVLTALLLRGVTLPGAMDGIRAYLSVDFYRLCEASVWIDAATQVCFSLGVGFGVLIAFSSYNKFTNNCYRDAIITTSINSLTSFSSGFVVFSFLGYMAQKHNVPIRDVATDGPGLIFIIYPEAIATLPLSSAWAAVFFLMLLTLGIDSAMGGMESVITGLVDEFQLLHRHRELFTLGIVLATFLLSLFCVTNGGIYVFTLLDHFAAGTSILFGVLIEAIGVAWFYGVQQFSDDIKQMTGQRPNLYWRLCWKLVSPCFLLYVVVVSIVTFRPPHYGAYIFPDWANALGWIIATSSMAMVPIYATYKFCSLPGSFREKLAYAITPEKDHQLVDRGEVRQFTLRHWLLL
Sodium-dependent dopamine transporter (Rattus norvegicus), sequence (P23977 whole entry): as above
Sodium-dependent serotonin transporter, sequence (P31652 whole entry): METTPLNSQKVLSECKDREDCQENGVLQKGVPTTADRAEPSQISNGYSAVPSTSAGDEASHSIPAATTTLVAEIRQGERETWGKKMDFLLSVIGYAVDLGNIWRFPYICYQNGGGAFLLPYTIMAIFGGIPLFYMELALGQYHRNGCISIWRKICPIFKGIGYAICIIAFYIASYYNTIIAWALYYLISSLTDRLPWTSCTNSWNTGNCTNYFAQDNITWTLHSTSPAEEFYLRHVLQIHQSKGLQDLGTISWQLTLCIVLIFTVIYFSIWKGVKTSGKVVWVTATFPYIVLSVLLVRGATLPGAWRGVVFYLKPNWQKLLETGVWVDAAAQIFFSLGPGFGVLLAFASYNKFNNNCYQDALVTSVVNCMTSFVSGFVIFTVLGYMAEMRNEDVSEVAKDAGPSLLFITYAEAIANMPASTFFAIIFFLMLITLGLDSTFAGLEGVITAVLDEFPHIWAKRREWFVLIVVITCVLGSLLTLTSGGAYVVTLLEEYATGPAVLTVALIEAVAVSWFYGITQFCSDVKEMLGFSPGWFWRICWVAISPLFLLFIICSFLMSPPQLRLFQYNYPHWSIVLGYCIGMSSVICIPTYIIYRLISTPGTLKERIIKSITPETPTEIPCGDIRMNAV

Structure (SMILES): O[C@H](CCN1CCN2C[C@@H]1CC[C@H]2C(c1ccccc1)c1ccccc1)c1ccc(F)cc1
- Ratio Ki [1]: 9.2
- Ki [2]: 19.9 nM
- Ki [3]: 11900 nM
- Ki [4]: 41.8 nM
- Ratio Ki [5]: 284
- Ratio Ki [6]: 2.1
- Ki [7]: 388 nM

Structure (SMILES): N#Cc1ccc(CN[C@H]2CC[C@@H](C(c3ccccc3)c3ccccc3)NC2)cc1
- Ki [2]: 11.3 nM
- Ki [4]: 9.1 nM

Structure (SMILES): O[C@@H](Cc1ccccc1)CN1CCN2C[C@@H]1CC[C@H]2C(c1ccccc1)c1ccccc1
- Ratio Ki [1]: 15.4
- Ki [2]: 47 nM
- Ki [3]: 10300 nM
- Ki [4]: 16.8 nM
- Ratio Ki [5]: 615
- Ratio Ki [6]: 0.35
- Ki [7]: 259 nM

Structure (SMILES): O[C@H](CN1CCN2C[C@@H]1CC[C@H]2C(c1ccccc1)c1ccccc1)c1ccccc1
- Ratio Ki [1]: 6.5
- Ki [2]: 1040 nM
- Ki [3]: 9510 nM
- Ki [4]: 266 nM
- Ratio Ki [5]: 35.7
- Ratio Ki [6]: 0.25
- Ki [7]: 1730 nM

Structure (SMILES): O[C@H](Cc1ccccc1)CN1CCN2C[C@@H]1CC[C@H]2C(c1ccccc1)c1ccccc1
- Ratio Ki [1]: 8.8
- Ki [2]: 148 nM
- Ki [3]: 11200 nM
- Ki [4]: 82.9 nM
- Ratio Ki [5]: 135
- Ratio Ki [6]: 0.56
- Ki [7]: 730 nM

Structure (SMILES): O[C@H](CN[C@H]1CC[C@@H](C(c2ccccc2)c2ccccc2)NC1)Cc1ccccc1
- Ratio Ki [1]: 9.1
- Ki [2]: 28.9 nM
- Ki [3]: 2600 nM
- Ratio Ki [5]: 103
- Ratio Ki [6]: 0.87
- Ki [7]: 231 nM

Structure (SMILES): O[C@@H](CN[C@H]1CC[C@@H](C(c2ccccc2)c2ccccc2)NC1)c1ccc(F)cc1
- Ratio Ki [1]: 6
- Ki [3]: 2900 nM
- Ratio Ki [5]: 12.2
- Ki [7]: 1440 nM

Structure (SMILES): O[C@@H](CCN1CCN2C[C@@H]1CC[C@H]2C(c1ccccc1)c1ccccc1)c1ccc(F)cc1
- Ratio Ki [1]: 48.4
- Ki [2]: 13.5 nM
- Ki [3]: 1480 nM
- Ki [4]: 8.63 nM
- Ratio Ki [5]: 172
- Ratio Ki [6]: 0.63
- Ki [7]: 418 nM

Structure (SMILES): COc1ccc(CN2CCN3C[C@@H]2CC[C@H]3C(c2ccccc2)c2ccccc2)cc1
- Ki [2]: 22.5 nM
- Ki [4]: 18.4 nM

Structure (SMILES): O[C@H](CN1CCN2C[C@@H]1CC[C@H]2C(c1ccccc1)c1ccccc1)c1ccc(F)cc1
- Ratio Ki [1]: 4.5
- Ki [2]: 649 nM
- Ki [3]: 7340 nM
- Ki [4]: 160 nM
- Ratio Ki [5]: 45.9
- Ratio Ki [6]: 0.24
- Ki [7]: 728 nM

Structure (SMILES): O[C@@H](CN1CCN2C[C@@H]1CC[C@H]2C(c1ccccc1)c1ccccc1)c1ccc(F)cc1
- Ratio Ki [1]: 4.7
- Ki [2]: 142 nM
- Ki [3]: 7410 nM
- Ki [4]: 66.5 nM
- Ratio Ki [5]: 111
- Ratio Ki [6]: 0.46
- Ki [7]: 319 nM

Structure (SMILES): O[C@@H](CN1CCN2C[C@@H]1CC[C@H]2C(c1ccccc1)c1ccccc1)c1ccccc1
- Ratio Ki [1]: 4.6
- Ki [2]: 228 nM
- Ki [3]: 12900 nM
- Ki [4]: 204 nM
- Ratio Ki [5]: 63.2
- Ratio Ki [6]: 0.89
- Ki [7]: 954 nM

Structure (SMILES): O[C@@H](CN[C@H]1CC[C@@H](C(c2ccccc2)c2ccccc2)NC1)Cc1ccccc1
- Ki [3]: 1390 nM
- Ki [4]: 10.6 nM
- Ratio Ki [6]: 0.78
- Ki [7]: 170 nM
